# From ChEMBL document CHEMBL3351736, “A promising camptothecin derivative: Semisynthesis, antitumor activity and intestinal permeability” (Eur J Med Chem, 2014)
# Calls of active or inactive are those of the source. No cut-off for these calls is given here.
# Experiments:
# [1] = Permeability from basolateral to apical side in human Caco2 cells at 10 to 50 uM after 15 to 90 mins by HPLC analysis; format: ADME, cell-based; details: caco-2, 50 µM
# Summary of the method: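 Caco-2 cells seeded at 400,000 per polycarbonate transwell insert (0.4 μm pore) and grown in DMEM for 19-22 days to confluence at 37°C, 5% CO2. TEER checked before and after each run. Compound in donor chamber, buffer in receiver. Run at 37°C with 50 rpm orbital shaking. Receiver sampled at 15, 30, 60 and 90 min with buffer replacement; donor sampled at start and end. HPLC quantitation; three independent experiments.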
# Caco-2 [2] = test: Induction of apoptosis in human Caco2 cells assessed as late apoptotic cells at 0.5 uM after 48 hrs by Annexin V/propidium iodide staining-based flow cytometric analysis (reference value: 2.20 +/- 0.77%); format: functional
# Caco-2 [3] = test: Induction of apoptosis in human Caco2 cells assessed as vital cells at 0.5 uM after 48 hrs by Annexin V/propidium iodide staining-based flow cytometric analysis (reference value: 96.67 +/- 1.02%); format: functional
# HeLa [4] = test: Induction of apoptosis in human HeLa cells assessed as inhibition of DNA synthesis after 24 hrs by BrdU staining-based ELISA; format: functional, cell-based
# Summary of the method: (§1)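 Cells seeded at 25,000/well; compounds added 24 h after seeding at a range of concentrations and incubated 24 h. Cells fixed, then colorimetric BrdU-incorporation ELISA. Absorbance read at 370-492 nm over 3 intervals of 5 min. Mean of three separate experiments with triplicate samples.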
# HeLa [5] = test: Induction of apoptosis in human HeLa cells assessed as p53 phosphorylation at Ser15 by Western blotting analysis; format: functional, cell-based
# Summary of the method: (§2)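 Cells treated 24 h. About 10^6 cells lysed on ice 15 min in Hepes pH 7.4/Triton X-100 buffer with phosphatase and protease inhibitors, then spun 13,000 × g. 30 µg protein run on 12% SDS-PAGE and blotted to nitrocellulose. Primary anti-phospho-p53 (Ser15) and anti-p53 at 1:1000 for 2 h at room temperature, then HRP secondary and ECL densitometry. Results referred to untreated control.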
# Caco-2 [6] = test: Induction of apoptosis in human Caco2 cells assessed as early apoptotic cells at 0.05 uM after 48 hrs by Annexin V/propidium iodide staining-based flow cytometric analysis (reference value: 0.72 +/- 0.03%); format: functional
# [7] = Effective permeability from apical to basolateral side in human Caco2 cells at 50 uM after 15 to 90 mins by HPLC analysis; format: ADME, cell-based; details: Caco-2, read-out: Peff
# Summary of the method: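 Caco-2 monolayers grown 19-22 days on polycarbonate transwell inserts (4.2 cm², 0.4 µm pore) at 37 °C, 5% CO2; TEER checked before and after each run. Compound added to donor side at 37 °C, 50 rpm. Receiver sampled at 15, 30, 60 and 90 min; donor sampled at start and end. HPLC analysis. Sodium azide, when used, placed on both sides. Three independent experiments.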
# Caco-2 [8] = test: Induction of apoptosis in human Caco2 cells assessed as necrotic cells at 0.05 uM after 48 hrs by Annexin V/propidium iodide staining-based flow cytometric analysis (reference value: 0.41 +/- 0.02%); format: functional
# Caco-2 [9] = test: Induction of apoptosis in human Caco2 cells assessed as vital cells at 0.5 uM after 24 hrs by Annexin V/propidium iodide staining-based flow cytometric analysis (reference value: 96.67 +/- 1.02%); format: functional
# MDA-MB-231 [10] = test: Induction of apoptosis in human MDA-MB-231 cells assessed as p53 phosphorylation at Ser15 by Western blotting analysis; format: functional, cell-based; summary of the method: as §2
# [11] = Cytotoxicity against human Caco2 cells after 24 hrs by MTT assay; format: functional, cell-based; details: Caco-2, 24 h
# MDA-MB-231 [12] = test: Cytotoxicity against human MDA-MB-231 cells after 24 hrs by MTT assay; format: functional, cell-based; details: MDA-MB-231, 24 h
# Summary of the method: (§3)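 Cells seeded at 25000 per well and held 24 h at 37 °C in 5% CO2. Medium was then renewed and compounds added at increasing concentrations (DMSO 0.1%, or water for topotecan) for 24 h. MTT solution (5 mg/mL) was added for 3 h at 37 °C, then absorbance read at 570 nm, corrected at 630 nm. IC50 in µM.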
# A-375 [13] = test: Induction of apoptosis in human A375 cells assessed as inhibition of DNA synthesis after 24 hrs by BrdU staining-based ELISA; format: functional, cell-based; summary of the method: as §1
# A-375 [14] = test: Induction of apoptosis in human A375 cells assessed as p53 phosphorylation at Ser15 by Western blotting analysis; format: functional, cell-based; summary of the method: as §2
# Caco-2 [15] = test: Induction of apoptosis in human Caco2 cells assessed as late apoptotic cells at 0.05 uM after 48 hrs by Annexin V/propidium iodide staining-based flow cytometric analysis (reference value: 2.20 +/- 0.77%); format: functional
# Small intestine = test: Effective permeability in Wistar rat small intestine assessed as absorption rate coefficient at 50 uM measured after 5 mins in every 5 min interval up to 30 mins; format: ADME, tissue-based
# Summary of the method: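 Male Wistar rats fasted 2 h with water available, then anaesthetised with diazepam (1.67 mg/kg), ketamine (50 mg/kg) and atropine (1 mg/kg) and kept at 37°C on a heated surface. In situ intestinal perfusion. Perfusate sampled from 5 min at 5 min intervals up to 30 min. Absorption rate constant (Ka) and Peff derived.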
# Caco-2 [16] = test: Induction of apoptosis in human Caco2 cells assessed as necrotic cells at 0.5 uM after 48 hrs by Annexin V/propidium iodide staining-based flow cytometric analysis (reference value: 0.41 +/- 0.02%); format: functional
# Jurkat = test: Cytotoxicity against human Jurkat cells after 24 hrs by MTT assay; format: functional, cell-based; summary of the method: as §3
# Caco-2 [17] = test: Induction of apoptosis in human Caco2 cells assessed as early apoptotic cells at 0.5 uM after 48 hrs by Annexin V/propidium iodide staining-based flow cytometric analysis (reference value: 0.72 +/- 0.03%); format: functional
# Caco-2 [18] = test: Induction of apoptosis in human Caco2 cells assessed as early apoptotic cells at 0.5 uM after 24 hrs by Annexin V/propidium iodide staining-based flow cytometric analysis (reference value: 0.72 +/- 0.03%); format: functional
# [19] = Efflux ratio of effective permeability from basolateral to apical side over apical to basolateral side in human Caco2 cells at 10 to 50 uM after 15 to 90 mins by HPLC analysis; format: ADME, cell-based; details: Caco-2
# Summary of the method: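 Caco-2 monolayers (400,000 cells per polycarbonate transwell insert, 0.4 µm pores) grown in DMEM for 19-22 days at 37 °C and 5% CO2. TEER was checked before and after each run. Compound was placed on the donor side and buffer on the receiver side, in both apical-to-basal and basal-to-apical directions, at 37 °C with 50 rpm orbital shaking. Receiver samples were taken at 15, 30, 60 and 90 min with buffer replaced, and donor samples at start and end. Analysis was by HPLC; three independent experiments.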
# Caco-2 [20] = test: Induction of apoptosis in human Caco2 cells assessed as vital cells at 0.05 uM after 24 hrs by Annexin V/propidium iodide staining-based flow cytometric analysis (reference value: 96.67 +/- 1.02%); format: functional
# Caco-2 [21] = test: Induction of apoptosis in human Caco2 cells assessed as late apoptotic cells at 0.5 uM after 24 hrs by Annexin V/propidium iodide staining-based flow cytometric analysis (reference value: 2.20 +/- 0.77%); format: functional
structure (smiles),measurement,setting,value
CC[C@@]1(O)C(=O)OCc2c1cc1n(c2=O)Cc2cc3c(CN(C)C)c(O)ccc3nc2-1.Cl [TOPOTECAN HYDROCHLORIDE],permeability,[1],permeable
same,Activity,Caco-2 [2],53.12%
same,Activity,Caco-2 [3],38.26%
same,inhibition,HeLa [4],Dose-dependent effect
same,Activity,HeLa [5],inactive
same,Activity,Caco-2 [6],2.36%
same,Papp A→B at 50 µM,[7],1.77 ×10⁻⁶ cm/s
same,Activity,Caco-2 [8],2.36%
same,Activity,Caco-2 [9],53.08%
same,Activity,MDA-MB-231 [10],Active
same,IC50,[11],119 nM
same,IC50,MDA-MB-231 [12],473 nM
same,inhibition,A-375 [13],Dose-dependent effect
same,Activity,A-375 [14],Active
same,Activity,Caco-2 [15],48.06%
same,Ka,Small intestine,2.25 h⁻¹
same,Activity,Caco-2 [16],2.88%
same,IC50,Jurkat,127 nM
same,Activity,Caco-2 [17],5.74%
same,Activity,Caco-2 [18],4.4%
same,efflux ratio at up to 50 µM,[19],> 1
same,Activity,Caco-2 [20],71.4%
same,Activity,Caco-2 [21],33.98%
